# Screens from PubChem.
# MBD2 DNA inh: MBD2-methylated oligo binding inhibition | inhibition, % at 4.4 µM | hit rate 0.31% among 370,000 | TR-FRET, MBD2 binding to methylated oligonucleotide; in the data active means inhibition above about 13%
# Target sequence (Q9UBB5 whole entry, looked up): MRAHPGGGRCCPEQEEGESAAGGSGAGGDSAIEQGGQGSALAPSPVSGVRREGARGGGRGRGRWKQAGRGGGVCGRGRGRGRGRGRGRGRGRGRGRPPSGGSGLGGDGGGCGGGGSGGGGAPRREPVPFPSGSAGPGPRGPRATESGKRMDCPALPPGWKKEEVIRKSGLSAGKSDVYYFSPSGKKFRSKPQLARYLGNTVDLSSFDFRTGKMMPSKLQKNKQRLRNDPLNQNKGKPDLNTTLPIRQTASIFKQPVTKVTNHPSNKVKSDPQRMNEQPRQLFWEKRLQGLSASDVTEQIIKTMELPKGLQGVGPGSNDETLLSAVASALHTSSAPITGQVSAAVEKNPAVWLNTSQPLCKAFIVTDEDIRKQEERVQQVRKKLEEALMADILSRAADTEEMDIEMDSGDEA
# UHRF1 binding: human UHRF1 methylated DNA binding inhibitors. UHRF1 binding to methylated oligo, TR-FRET. AID 687016. inhibition, % at 4.4 µM. hit rate 0.75% among 370,000;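 further: UHRF1 SRA domain binding a hemimethylated CpG hairpin DNA probe; 0% = median of test compound wells and 100% = reference inhibitor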
# TCR CD3 inh: inhibitors of human TCR-CD3 interaction; inhibition, % at 9.4 µM; hit rate 0.37% among 360,000; TAMRA-labeled TCR probe fluorescence, biochemical; in the data active means inhibition above about 19%;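 further: recombinant mutant TCR 2C K166C tagged with TAMRA read by polarization; 0% = receptor in buffer alone and 100% = receptor with positive control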
# LEDGF integ inh: blocks HIV-1 LEDGF/p75-dependent DNA integration | hit rate 0.64% among 370,000 | TR-FRET IN-LEDGF/p75 DNA integration, Eu/Cy5 | inhibition, % at 3.7 µM;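 active means inhibition above the screen-wide mean plus 3 SD, cut at about 13% in these data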;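 further: signal is the Cy5 over europium emission ratio at 671 and 618 nm; 0% = plate median of compound wells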
# ARFGAP1 inh: rat ARFGAP1 inhibition. Q62848. Arfgap1-stimulated ARF1 GTP hydrolysis, GDP FP detection. inhibition, % at 16.5 µM. hit rate 0.26% among 360,000. AID 651572;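 active means inhibition above a per-plate limit, mean inhibition of low control wells plus 3 SD, cut at about 25% in these data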;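 further: 0% = DMSO wells with enzyme and 100% = wells lacking Arfgap1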
# Target sequence (Q62848 1-136 limits assumed): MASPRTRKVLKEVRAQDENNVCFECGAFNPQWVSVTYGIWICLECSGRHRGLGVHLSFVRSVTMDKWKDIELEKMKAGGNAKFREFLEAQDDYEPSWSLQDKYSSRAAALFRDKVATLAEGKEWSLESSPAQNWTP
#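 System: truncated rat Arfgap1 GAP domain / Medium: HEPES-based buffer, pH 7.5 / Also added: N-terminally truncated human ARF1-GTP substrate / Incubation: enzyme reaction 120 min at 25 °C after 20 min preincubation / Measured by: FP of antibody-bound GDP Alexa 633 tracer, ex 620/em 688 nm / Replicates: singlicate, each compound tested once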
# ASAP1 inh: ASAP1 ArfGAP inhibition. AID 624377. inhibition, % at 16.5 µM. hit rate 0.19% among 360,000. Q9ULH1. ASAP1-stimulated ARF1 GTP hydrolysis, GDP FP detection; in the data active means inhibition above about 25%;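 further: 0% = vehicle with enzyme and substrate and 100% = no enzyme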
# UHRF1 DNA bind: UHRF1 methyl-oligo binding inhibition as MBD2 counter-screen; shares compounds with MBD2 DNA inh; UHRF1 binding to methylated oligonucleotide, TR-FRET; inhibition, % at 4.4 µM; hit rate 25% among 1,000; AID 720530;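 further: UHRF1 SRA domain binding a labeled hemimethylated CpG hairpin DNA; 0% = vehicle only and 100% = reference inhibitor with vehicle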
# MBD2 confirm: confirmation of human MBD2-DBD methylated oligonucleotide binding inhibitors | TR-FRET MBD2-DBD binding to methylated oligonucleotide | hit rate 26% among 1,000 | inhibition, % at 4.4 µM | shares compounds with MBD2 DNA inh; in the data active means inhibition above about 14%
# Starred values were filed as active, the others as inactive; . = no result given. Sampled rows, rich in hits. Any-hit rate of the full collection: about 2%. Unless noted, no stated cut-off is given here; in the data, active means inhibition above about 21%; inactive means the rest.
SMILES,MBD2 DNA inh,UHRF1 binding,TCR CD3 inh,LEDGF integ inh,ARFGAP1 inh,ASAP1 inh,UHRF1 DNA bind,MBD2 confirm
COC(=O)c1cc(O)cc(OC)c1C(=O)c1c(O)cc(C)cc1O,-0.2,0.7,12.4,1.8,6.6,14.1,.,.
CCC/C(=C1/c2ccccc2C(=O)N1c1ccccc1)c1c(C)noc1C,1.4,-2.7,3.8,-3.4,-1.4,5.1,.,.
CCN(CC)C(CNC(=O)c1cc(=O)[nH]c2ccccc12)c1ccccc1Cl (stereo not given),-6.1,-2.8,-0.6,4.3,7.2,5.3,.,.
CC(=O)C1C(c2ccc(F)c(F)c2)NC(=O)NC1(O)C(F)(F)F (stereo not given),24.4*,3.2,2.4,-4.8,-3.8,2.9,5.3,0.3
COc1ccc(N(C)S(=O)(=O)c2cccc(C(=O)OCC(=O)N(C)c3ccccc3)c2)cc1,16.4*,-1.5,6.0,-1.6,-13.5,12.9,8.9,4.1
Cc1ccc(N=Cc2c(O)n(-c3nccs3)c(=O)c3ccccc23)cc1,-1.2,-0.1,7.6,0.5,1.6,0.2,.,.
CCOC(=O)c1sc2nc(CSc3ccccc3)nc(NCCN(C)C)c2c1C,-2.9,0.2,5.5,1.0,-0.2,9.2,.,.
C[C@H]1CN([C@@H](C)CO)C(=O)c2cc(C#CC3(O)CCCC3)cnc2O[C@H]1CN(C)C(=O)C1CC1,4.3,-0.5,-1.7,-1.0,5.5,9.8,.,.
COc1ccc(N/C=C\C(=O)c2ccc3ccccc3c2)cc1,7.7,4.8,-9.0,5.8,-3.7,0.1,.,.
CCOC(=O)[C@@]12CN(C(=O)OC(C)(C)C)CC=C1N(Cc1ccc(OC)cc1)C(=O)[C@H]2CC(=O)N1CCCCC1,-1.6,-0.9,.,-2.2,.,.,.,.
COc1ccccc1N1CCN(C(=O)C(C)CS(=O)(=O)c2ccc3c(c2)NC(=O)CS3)CC1 (stereo not given),76.5*,82.7*,-3.1,56.7*,1.2,2.2,15.2,7.8
Cc1ccc(-c2nc3s/c(=C\c4ccco4)c(=O)n3n2)cc1,14.5*,30.3*,12.0,11.6,2.6,3.8,11.6,4.9
Cc1ccccc1NC(=O)Cc1nc(COC(=O)CC(C)c2ccccc2)cs1 (stereo not given),19.5*,0.8,-1.9,-0.9,13.2,-10.5,2.4,5.0
CCOC(=O)[C@]12CCCC=C1N(CCc1ccc(OC)c(OC)c1)C(=O)[C@H](CC(=O)N1CCN(C(=O)C3CC3)CC1)C2,-2.7,2.8,0.0,1.1,3.1,-5.5,.,.
CCCCCNC(=O)N[C@H](C(=O)O)C(C)C,16.1*,0.6,-0.4,1.6,7.2,-2.9,7.8,5.3
O=C(O)CCc1ccc(-c2cccs2)n1CC(=O)Nc1ccccc1C(F)(F)F,27.6*,1.1,1.9,0.8,-10.1,10.3,0.1,3.7
CCCCCC(=O)Nc1cc(S(=O)(=O)O)cc2cc(S(=O)(=O)O)cc(O)c12,97.1*,99.5*,16.1,90.7*,-21.0,-5.4,102.9*,113.2*
NNC(=O)c1oc2nc(-c3ccccc3)cc(-c3ccccc3)c2c1N,-0.9,-9.7,15.3,6.3,1.0,-1.8,.,.
CCOC(=O)c1[nH]ncc1CN1CCCC(C(=O)c2cccc3ccccc23)C1 (stereo not given),14.3*,23.6*,-2.0,-4.6,11.4,-5.5,6.1,1.3
COc1cc(N(C)C)ccc1C=c1c2ccccc2n2c1cc(-c1ccccc1)[n+]2C,26.6*,43.2*,-44.8,-0.8,12.6,35.6*,62.1*,57.6*
CC(C)CN1C(=O)C[C@@]2(C(=O)N(C)c3ccc(NS(=O)(=O)C4CC4)cc32)C1c1ccccc1 (stereo not given in full),15.2*,14.9,.,2.9,.,.,11.6,8.1
CCCNC(=O)c1cc(C2CCCCN2C(=O)c2cc(C(C)(C)C)nn2C)on1 (stereo not given),-0.9,-0.8,3.4,3.2,-11.3,2.4,.,.
O=C(Nc1ccccc1)Nc1ncc([N+](=O)[O-])s1,-8.3,-2.3,0.0,-7.6,0.3,6.5,.,.
CCC(=O)c1ccccc1OCCN1C(=O)NC(C)(C)C1=O,-2.0,7.1,9.7,-0.7,2.1,2.5,.,.
CC1CN(Cc2c(O)ccc3c2oc(=O)c2ccccc23)CC(C)O1 (stereo not given),15.8*,18.6,0.5,5.3,-3.8,6.0,3.2,10.9
SMILES,MBD2 DNA inh,UHRF1 binding,TCR CD3 inh,LEDGF integ inh,ARFGAP1 inh,ASAP1 inh,UHRF1 DNA bind,MBD2 confirm
Cc1cc(C)cc(NS(=O)(=O)CCCS(=O)(=O)Nc2cc(C)cc(C)c2)c1,2.6,-1.6,-3.6,-0.8,-3.9,9.3,.,.
CC1CCCCN1c1nc(-c2ccncc2)nc2ccccc12 (stereo not given),3.5,-0.2,-0.8,1.3,8.3,8.1,.,.
CN(C)c1ccc(C=c2c3ccccc3n3c2cc(-c2ccccc2)[n+]3C)cc1,22.1*,40.5*,-32.0,12.2,1.8,9.8,64.1*,56.2*
CC1(C(=O)NCc2ccccc2)CN(S(C)(=O)=O)CC(=O)N1CCc1ccccc1 (stereo not given),4.5,0.4,0.4,0.0,-2.8,0.5,.,.
O=[N+]([O-])C1=CC=C2C(=NC3(CCCCC3)N2O)C1=NCCc1ccccc1,-0.3,-3.8,5.9,-0.2,-14.5,-4.7,.,.
Cc1ccc(S(=O)(=O)N2CCOCC2)cc1C(=O)OCC(=O)NCc1ccc2c(c1)OCO2,16.5*,33.0*,-3.5,-2.7,6.2,-5.3,5.9,2.5
C#CCOCCOCCOCCNc1nc(N2CCN(C(=O)[C@H]([C@@H](C)CC)n3cc(CCCCN)nn3)CC2)nc(N2CCN(C(=O)[C@H](CCCCN)n3cc(CCCC)nn3)CC2)n1,4.4,12.9,8.0,3.3,7.5,-4.2,.,.
C#CCOCCOCCOCCNc1nc(N2CCN(C(=O)[C@H]([C@@H](C)CC)n3cc(CCC(=O)O)nn3)CC2)nc(N2CCN(C(=O)[C@H](CCCCN)n3cc(CCCC)nn3)CC2)n1,24.6*,9.7,-4.1,2.1,2.9,-2.1,8.9,6.6
O=C(Cc1ccccc1[N+](=O)[O-])N1CCc2ccccc2C1,-0.4,1.2,-3.0,-7.9,4.5,-0.4,.,.
CCc1ccccc1Nc1nc(N)nc(COC(=O)c2c(C)noc2C)n1,13.6*,23.3*,4.6,11.9,0.2,-8.1,4.0,4.7
O=C(C1=C(O)C(=O)N(CCN2CCOCC2)C1c1ccc(Cl)cc1)c1cc2ccccc2o1 (stereo not given),15.8*,-2.4,7.0,0.6,11.0,-7.1,5.7,-1.5
CC1CCCCC1NC(=O)CSc1nncs1 (stereo not given),13.7*,0.1,-3.1,0.1,-0.1,2.7,7.5,1.3
COc1cc([N+](=O)[O-])cc(/C=N/NC(=O)C(O)(c2ccccc2)c2ccccc2)c1O,-5.7,-5.0,-10.7,-7.6,-6.8,-7.3,.,.
CCc1nnc(NC(=O)CN2CCN(Cc3ccccc3Cl)CC2)s1,16.9*,20.2,1.6,5.0,-0.1,1.7,7.9,6.0
COc1ccccc1CNC(=O)[C@H](C)NC(=O)C1CCN(C(=O)[C@@H](N)C(C)C)CC1,-0.9,-0.5,11.1,2.7,11.9,4.8,.,.
COc1cc2cc(CCCOC(=O)c3ccc(C(F)(F)F)cc3)oc(=O)c2cc1OC,19.7*,2.0,-8.9,2.4,10.3,-9.3,1.8,8.1
